From ChEMBL document CHEMBL1129604, “Design, synthesis, and evaluation of nonpeptidic inhibitors of human rhinovirus 3C protease” (J Med Chem, 1996)

Tests used:
[1] = biological target: T1, Human rhinovirus A protease (Human rhinovirus sp., UniProt Q4U254); assay: Inhibition of human rhinovirus 3C protease; parameters: species or system Rhinovirus B
T1 sequence (Q4U254 whole entry): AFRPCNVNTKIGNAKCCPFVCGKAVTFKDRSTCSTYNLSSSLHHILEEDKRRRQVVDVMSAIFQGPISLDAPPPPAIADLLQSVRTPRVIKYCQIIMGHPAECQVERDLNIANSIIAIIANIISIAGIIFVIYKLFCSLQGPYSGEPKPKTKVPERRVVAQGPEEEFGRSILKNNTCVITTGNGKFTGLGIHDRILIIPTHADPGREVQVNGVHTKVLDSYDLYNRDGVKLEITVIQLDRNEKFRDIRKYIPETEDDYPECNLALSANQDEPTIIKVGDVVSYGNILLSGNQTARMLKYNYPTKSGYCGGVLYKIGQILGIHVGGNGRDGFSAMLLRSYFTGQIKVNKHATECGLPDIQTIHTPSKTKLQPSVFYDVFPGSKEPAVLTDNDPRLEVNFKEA
In short: (§1)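 Buffer was 50 mM Tris pH 7.6, 1 mM EDTA, 2% DMSO at 30 °C. Enzyme and inhibitor were preincubated 10 min before substrate start. Fluorescence ex 336/em 490 nm. Ki came from nonlinear fit of initial velocity versus inhibitor.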

HeLa [2] = assay: Compound was tested for the antiviral activity against Human Rhinovirus -14(HRV-14) in HeLa cells; format: functional, cell-based
In short: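 Cell protection assay in HI-HeLa cells (MEM, 10% FBS). Cells were infected with HRV-14 at moi 0.13, resuspended at 8 × 10^5 cells/mL and incubated with compound for two days. XTT/PMS formazan was read at 450/650 nm. EC50 is the concentration restoring formazan to 50% of compound-free uninfected cells.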

HeLa [3] = assay: Compound was tested for the 50% toxic concentration against Human Rhinovirus-14 (HRV-14) in Hela cells; format: functional; settings: read-out: TC50 (the source's name)
In short: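 HI-HeLa cells in MEM with 10% FBS, mock-infected with medium only, resuspended at 8 × 10^5 cells/mL and incubated with compound. After two days, XTT/PMS was added and formazan was read at 450/650 nm. CC50 is the concentration lowering formazan to 50% of compound-free uninfected cells.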

[4] = Theuraptic index was reported; format: functional
In short: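 TI is CC50 (uninfected HI-HeLa, XTT formazan) divided by EC50 (HRV-14-infected HI-HeLa, moi 0.13, two days, XTT read at 450/650 nm).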

[5] = (§2) Percentage inhibition of Cathepsin (human liver) at 100 uM conc of drug
Enterovirus [6] = assay: Compound was tested for the inhibitory activity of compound towards human rhinovirus-2 3C protease; format: functional, organism-based
In short: (§3)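 3CP from HRV-16, -2 or -89 was cloned from infected-HeLa cDNA (3A C-terminus–3B–3C region), expressed in E. coli and purified. The same FRET assay (1 μM DABCYL/EDANS peptide, 50 mM Tris pH 7.6, 1 mM EDTA, 2% DMSO, 30 °C, 10 min preincubation) was run at 100–200 nM enzyme. Ki was obtained by nonlinear regression of initial velocities.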

[7] = biological target: Chymotrypsinogen A (Bos taurus) (UniProt P00766); assay: (§4) Percentage inhibition of bovine chymotrypsin at 100 uM conc of drug
[8] = biological target: T2, Neutrophil elastase (Homo sapiens) (UniProt P08246); assay: (§5) Percentage inhibition of Pancreatic elastase at 100 uM conc of drug
T2 sequence (whole entry): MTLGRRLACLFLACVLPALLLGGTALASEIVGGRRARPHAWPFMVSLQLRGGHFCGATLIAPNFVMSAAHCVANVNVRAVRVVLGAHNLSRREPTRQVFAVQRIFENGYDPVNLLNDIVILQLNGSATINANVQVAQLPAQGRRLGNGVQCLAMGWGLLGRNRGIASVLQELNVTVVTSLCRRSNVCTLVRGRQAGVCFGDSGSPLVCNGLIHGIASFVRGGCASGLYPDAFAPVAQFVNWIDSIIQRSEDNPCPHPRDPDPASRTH

Enterovirus [9] = assay: Compound was tested for the inhibitory activity of compound towards human rhinovirus 3C protease; format: functional, organism-based; in short: as §1
Enterovirus [10] = assay: Compound was tested for the inhibitory activity of compound towards human rhinovirus-89 3C protease; format: functional, organism-based; in short: as §3
Enterovirus [11] = assay: Compound was tested for the inhibitory activity of compound towards human rhinovirus-16 3C protease; format: functional, organism-based; in short: as §3
[12] = biological target: Prothrombin (Homo sapiens) (UniProt P00734); assay: (§6) Percentage inhibition of human thrombin at 100 uM conc of drug
[13] = biological target: T3, Serine protease 1 (Bos taurus) (UniProt P00760); assay: (§7) Percentage inhibition of bovine trypsin at 100 uM conc of drug
T3 sequence (whole entry): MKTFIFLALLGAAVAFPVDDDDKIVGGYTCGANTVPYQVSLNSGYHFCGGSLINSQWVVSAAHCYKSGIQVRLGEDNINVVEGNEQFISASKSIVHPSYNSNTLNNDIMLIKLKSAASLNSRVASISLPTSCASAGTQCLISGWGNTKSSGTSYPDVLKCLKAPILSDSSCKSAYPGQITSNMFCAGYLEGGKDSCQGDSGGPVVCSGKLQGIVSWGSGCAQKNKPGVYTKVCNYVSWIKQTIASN

[14] = biological target: T2, Neutrophil elastase (Homo sapiens); assay: as §5; format: functional
[15] = biological target: Chymotrypsinogen A (Bos taurus) (UniProt P00766); assay: as §4; format: functional
[16] = as §2; format: functional
[17] = biological target: Prothrombin (Homo sapiens) (UniProt P00734); assay: as §6; format: functional
[18] = biological target: T3, Serine protease 1 (Bos taurus); assay: as §7; format: functional
[19] = biological target: Chymotrypsinogen A (Bos taurus) (UniProt P00766); assay: Percentage inhibition of bovine chymotrypsin at 50 uM conc of drug
[20] = Percentage inhibition of Cathepsin (human liver) at 10 uM conc of drug

Row | SMILES | Ki [1] [µM] | EC50 (HeLa [2]) [µM] | CC50 (HeLa [3]) [µM] | further results
1 | Cc1ccc(CN2C(=O)C(=O)c3cc(C(N)=O)ccc32)cc1C | 0.006 |  |  | 
2 | CC(=O)c1ccc2c(c1)C(=O)C(=O)N2C | 1.2 |  |  | 
3 | NC(=O)c1ccc2c(c1)C(=O)C(=O)N2Cc1ccc2ccccc2c1 | 0.004 | > 10 | 10 | 
4 | CN1C(=O)C(=O)c2cc(C(N)=S)ccc21 | 11 |  |  | 
5 | NC(=O)c1ccc2c(c1)C(=O)C(=O)N2Cc1ccccc1 | 0.019 | 14.1 | 50.1 | TI [4]: 3.5
6 | CNC(=O)c1ccc2c(c1)C(=O)C(=O)N2C | 12 |  |  | 
7 | CN(C)C(=O)c1ccc2c(c1)C(=O)C(=O)N2C | 33 |  |  | 
8 | CN1C(=O)C(=O)c2cc(C#N)ccc21 | 51 |  |  | 
9 | CN1C(=O)C(=O)c2cc(I)ccc21 | 30 | 71 | > 100 | TI [4]: > 1
10 | COC(=O)c1ccc2c(c1)C(=O)C(=O)N2C | 30 | 56 | > 100 | TI [4]: > 2
11 | CN1C(=O)C(=O)c2cc(C(N)=O)ccc21 |  | 66 | 270 | inhibition [5]: 0%; Ki (Enterovirus [6]): 0.077 µM; inhibition [7]: 0%; inhibition [8]: 0%; TI [4]: 4; Ki (Enterovirus [9]): 0.051 µM; Ki (Enterovirus [10]): 0.035 µM; Ki (Enterovirus [11]): 0.04 µM; inhibition [12]: 0%; inhibition [13]: 0%
12 | COc1cccc(CN2C(=O)C(=O)c3cc(C(N)=O)ccc32)c1 | 0.029 | > 20 | 20 | 
13 | CN1C(=O)C(=O)c2cc(C(=O)O)ccc21 | 10 | > 100 | > 100 | 
14 | NC(=O)c1ccc2c(c1)C(=O)C(=O)N2C/C=C/c1ccccc1 |  | 6.3 | 9.6 | inhibition [14]: 40%; TI [4]: 1.5; Ki (Enterovirus [9]): 0.011 µM; inhibition [15]: 67%; inhibition at 100 µM [16]: 27%; inhibition [17]: 34%; inhibition [18]: 0%
15 | NC(=O)c1ccc2c(c1)C(=O)C(=O)N2Cc1cccc(O)c1 | 0.011 | > 20 | 20 | 
16 | COc1ccc2cc(CN3C(=O)C(=O)c4cc(C(N)=O)ccc43)ccc2c1 | 0.003 |  |  | 
17 | CN1C(=O)C(=O)c2cc([N+](=O)[O-])ccc21 | 9.7 |  |  | 
18 | NC(=O)c1ccc2c(c1)C(=O)C(=O)N2CCCc1ccccc1 | 0.027 | > 7.1 | 7.1 | 
19 | COc1cc(CN2C(=O)C(=O)c3cc(C(N)=O)ccc32)cc(OC)c1 | 0.025 |  |  | 
20 | Cc1ccc(CN2C(=O)C(=O)c3cc(C(N)=O)ccc32)cc1 | 0.01 |  |  | 
21 | CN1C(=O)C(=O)c2cc([S+](C)[O-])ccc21 (configuration not stated) | 8.2 |  |  | 
22 | NC(=O)c1ccc2c(c1)C(=O)C(=O)N2Cc1cc(O)cc(O)c1 | 0.004 | > 100 | > 100 | 
23 | CN1C(=O)C(=O)c2cc(Cl)ccc21 | 59 |  |  | 
24 | NC(=O)c1ccc2c(c1)C(=O)C(=O)N2Cc1ccc2cc(O)ccc2c1 | 0.004 |  |  | 
25 | NC(=O)c1ccc2c(c1)C(=O)C(=O)N2Cc1cc2ccccc2s1 |  | > 5.6 | 5.6 | inhibition [19]: 25%; Ki (Enterovirus [6]): 0.0052 µM; inhibition [8]: 0%; Ki (Enterovirus [9]): 0.002 µM; Ki (Enterovirus [10]): 0.0011 µM; Ki (Enterovirus [11]): 0.012 µM; inhibition [12]: 0%; inhibition [13]: 0%; inhibition [20]: 0%
26 | NC(=O)c1ccc2c(c1)C(=O)C(=O)N2Cc1ccc(-c2ccccc2)cc1 | 0.048 |  |  | 
27 | CN1C(=O)C(=O)c2ccccc21 | > 100 |  |  | 
